In ChEMBL document CHEMBL1255300, “Pharmacodynamics of the antibacterial effect and emergence of resistance to tomopenem, formerly RO4908463/CS-023, in an in vitro pharmacokinetic model of Staphylococcus aureus infection” (Antimicrob Agents Chemother, 2008):
Activity calls are given as the source filed them. The calls are words filed in the database; no cut-off is given here.

Columns and labels:
Staphylococcus aureus [1] = assay: Antibacterial activity against methicillin-resistant Staphylococcus aureus 33815 infected in in vitro pharmacokinetic model assessed as reduction in viable count at 1500 mg, iv every 8 hrs measured after 24 hrs using 10^6 CFU/ml inoculum; assay type: functional
Outline: (§1)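 Single-compartment dilutional in vitro PK model, 37°C, stirred, in 10% Mueller-Hinton broth. […] Inoculum 10^6 CFU/ml from a 24-h plate culture was added 45 min before dosing. Viable counts by spiral plating on nutrient agar with β-lactamase neutralization. Log change was taken from time 0; detection limit 10^2 CFU/ml; at least triplicate.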

Staphylococcus aureus [2] = assay: Antibacterial activity against methicillin-resistant Staphylococcus aureus 33827 infected in in vitro pharmacokinetic model assessed as time required to 99.9% killing at 750 mg, iv every 8 hrs using 10^8 CFU/ml inoculum; assay type: functional
Outline: (§2)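 Single-compartment dilutional in vitro PK model, 10% Mueller-Hinton broth, 37°C, stirred, dilution 132 ml/h. […] Inoculum 10^6 CFU/ml (added 45 min pre-dose) or 10^8 CFU/ml (run overnight). Viable counts by spiral plating, beta-lactamase neutralization, detection limit 10^2 CFU/ml. At least triplicate.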

Staphylococcus aureus [3] = assay: Antibacterial activity against methicillin-resistant Staphylococcus aureus 33820 infected in in vitro pharmacokinetic model assessed as reduction in viable count at 1500 mg, iv every 8 hrs measured after 48 hrs using 10^6 CFU/ml inoculum; assay type: functional; outline: as §1
Staphylococcus aureus [4] = assay: Antibacterial activity against methicillin-resistant Staphylococcus aureus 33827 assessed as viable count at 4 times of MIC after 48 hrs using 10^6 CFU/ml inoculum; assay type: functional, organism-based
Staphylococcus aureus [5] = assay: T>MIC for static effect in methicillin-resistant Staphylococcus aureus 33922 in in vitro pharmacokinetic model after 24 hrs using 10^6 CFU/ml inoculum; assay type: functional
Staphylococcus aureus [6] = assay: AUBKC (0 to 48 hrs) in methicillin-resistant Staphylococcus aureus 33829 infected in in vitro pharmacokinetic model at 1500 mg, iv every 8 hrs using 10^6 CFU/ml inoculum; assay type: functional
Outline: (§3)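 Single-compartment dilutional in vitro PK model at 37°C in 10% Mueller-Hinton broth, stirred, flow 132 ml/h. […] Inoculum 10^6 CFU/ml added 45 min before dosing, or 10^8 CFU/ml run overnight. Viable counts with β-lactamase neutralisation. AUBKC by log-linear trapezoidal rule, at least triplicate.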

Staphylococcus aureus [7] = assay: Antibacterial activity against methicillin-resistant Staphylococcus aureus 33922 infected in in vitro pharmacokinetic model assessed as reduction in viable count at 1500 mg, iv every 8 hrs measured after 36 hrs using 10^6 CFU/ml inoculum; assay type: functional
Staphylococcus aureus [8] = assay: Antibacterial activity against methicillin-resistant Staphylococcus aureus 33815 infected in in vitro pharmacokinetic model assessed as reduction in viable count at 750 mg, iv every 8 hrs measured after 48 hrs using 10^8 CFU/ml inoculum; assay type: functional
Outline: (§4)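 PK model at 37°C in 10% MHB. […] A 0.5 McFarland suspension (1 ml) was added and the model run overnight to reach 10^8 CFU/ml before dosing. Counts were spiral-plated on nutrient agar with β-lactamase. Change in log CFU/ml was measured from time 0; at least triplicate.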

Staphylococcus aureus [9] = assay: T>MIC for static effect in methicillin-resistant Staphylococcus aureus 33820 in in vitro pharmacokinetic model after 24 hrs using 10^6 CFU/ml inoculum; assay type: functional
Staphylococcus aureus [10] = assay: Antibacterial activity against methicillin-resistant Staphylococcus aureus 33922 in in vitro pharmacokinetic model assessed as viable count at 4 times of MIC; assay type: functional
Staphylococcus aureus [11] = assay: Antibacterial activity against methicillin-resistant Staphylococcus aureus 33815 infected in in vitro pharmacokinetic model assessed as reduction in viable count at 1500 mg, iv every 8 hrs measured after 48 hrs using 10^8 CFU/ml inoculum; assay type: functional; outline: as §4
Staphylococcus aureus [12] = assay: T>MIC for 2-log drop in count in methicillin-resistant Staphylococcus aureus 33829 in in vitro pharmacokinetic model after 24 hrs using 10^6 CFU/ml inoculum; assay type: functional
Staphylococcus aureus [13] = assay: Antibacterial activity against methicillin-resistant Staphylococcus aureus 33829 infected in in vitro pharmacokinetic model assessed as reduction in viable count at 1500 mg, iv every 8 hrs measured after 48 hrs using 10^6 CFU/ml inoculum; assay type: functional; outline: as §2
Staphylococcus aureus [14] = assay: Antibacterial activity against methicillin-resistant Staphylococcus aureus 33827 infected in in vitro pharmacokinetic model assessed as reduction in viable count at 750 mg, iv every 8 hrs measured after 24 hrs using 10^8 CFU/ml inoculum; assay type: functional; outline: as §2
Staphylococcus aureus [15] = assay: Antibacterial activity against methicillin-resistant Staphylococcus aureus 33827 infected in in vitro pharmacokinetic model assessed as reduction in viable count at 750 mg, iv every 8 hrs measured after 24 hrs using 10^6 CFU/ml inoculum; assay type: functional; outline: as §2
Staphylococcus aureus [16] = assay: Antibacterial activity against methicillin-sensitive Staphylococcus aureus 5956 infected in in vitro pharmacokinetic model assessed as time required to 99% killing at 1500 mg, iv every 8 hrs using 10^6 CFU/ml inoculum; assay type: functional
Staphylococcus aureus [17] = assay: AUBKC (0 to 24 hrs) in methicillin-resistant Staphylococcus aureus 33820 infected in in vitro pharmacokinetic model at 750 mg, iv every 8 hrs using 10^6 CFU/ml inoculum; assay type: functional; outline: as §3
Staphylococcus aureus [18] = assay: Antibacterial activity against methicillin-resistant Staphylococcus aureus 33827 in in vitro pharmacokinetic model assessed as viable count at 4 times of MIC; assay type: functional
Outline: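 Population analysis before drug exposure (time 0). Model samples were plated on nutrient agar without drug and with tomopenem at 2×, 4× and 6× MIC (10% MHB MIC), and growth was recorded as log CFU/ml. Detection limit 2 log10.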

Staphylococcus aureus [19] = assay: Antibacterial activity against methicillin-sensitive Staphylococcus aureus 5956 assessed as viable count at 2 times of MIC after 24 hrs using 10^6 CFU/ml inoculum; assay type: functional, organism-based
Staphylococcus aureus [20] = assay: AUBKC (0 to 24 hrs) in methicillin-resistant Staphylococcus aureus 33827 infected in in vitro pharmacokinetic model at 750 mg, iv every 8 hrs using 10^8 CFU/ml inoculum; assay type: functional; outline: as §3
Staphylococcus aureus [21] = assay: Antibacterial activity against methicillin-resistant Staphylococcus aureus 33829 assessed as viable count at 2 times of MIC after 24 hrs using 10^6 CFU/ml inoculum; assay type: functional, organism-based
Staphylococcus aureus [22] = assay: Antibacterial activity against methicillin-resistant Staphylococcus aureus 33827 infected in in vitro pharmacokinetic model assessed as reduction in viable count at 1500 mg, iv every 8 hrs measured after 24 hrs using 10^8 CFU/ml inoculum; assay type: functional; outline: as §2
Staphylococcus aureus [23] = assay: AUBKC (0 to 48 hrs) in methicillin-resistant Staphylococcus aureus 33921 infected in in vitro pharmacokinetic model at 1500 mg, iv every 8 hrs using 10^6 CFU/ml inoculum; assay type: functional; outline: as §3
Staphylococcus aureus [24] = assay: Antibacterial activity against methicillin-resistant Staphylococcus aureus 33827 infected in in vitro pharmacokinetic model assessed as reduction in viable count at 750 mg, iv every 8 hrs measured after 12 hrs using 10^8 CFU/ml inoculum; assay type: functional; outline: as §2
Staphylococcus aureus [25] = assay: Antibacterial activity against methicillin-resistant Staphylococcus aureus 33815 infected in in vitro pharmacokinetic model assessed as reduction in viable count at 1500 mg, iv every 8 hrs measured after 36 hrs using 10^6 CFU/ml inoculum; assay type: functional; outline: as §1

**Q.** How did the log10CFU/ml (Staphylococcus aureus [1]) turn out when C[C@@H](O)[C@H]1C(=O)N2C(C(=O)O)=C(S[C@H]3C[C@@H](C(=O)N4CC[C@H](NC(=O)CNC(=N)N)C4)N(C)C3)[C@H](C)[C@H]12 [TOMOPENEM] was run?
**A.** 4.2

**Q.** What about the Time (Staphylococcus aureus [2]) of the same compound?
**A.** 12 h

**Q.** And the log10CFU/ml (Staphylococcus aureus [3])?
**A.** 4.2

**Q.** And the Activity (Staphylococcus aureus [4])?
**A.** inactive

**Q.** And the “fT>MIC” value (Staphylococcus aureus [5])?
**A.** 1.3%

**Q.** What about the AUBC (Staphylococcus aureus [6]) of the same compound?
**A.** 37.4 log10CFU/ml.hr

**Q.** What about the log10CFU/ml (Staphylococcus aureus [7]) of the same compound?
**A.** 4.2

**Q.** What about the log10CFU/ml (Staphylococcus aureus [8]) of the same compound?
**A.** 5

**Q.** What about the “fT>MIC” value (Staphylococcus aureus [9]) of the same compound?
**A.** 5.9%

**Q.** What about the log10CFU/ml (Staphylococcus aureus [10]) of the same compound?
**A.** 6

**Q.** What about the log10CFU/ml (Staphylococcus aureus [11]) of the same compound?
**A.** 3.9

**Q.** What about the “fT>MIC” value (Staphylococcus aureus [12]) of the same compound?
**A.** 20.8%

**Q.** And the log10CFU/ml (Staphylococcus aureus [13])?
**A.** 3.8

**Q.** What about the log10CFU/ml (Staphylococcus aureus [14]) of the same compound?
**A.** 5.2

**Q.** And the log10CFU/ml (Staphylococcus aureus [15])?
**A.** 3.6

**Q.** And the Time (Staphylococcus aureus [16])?
**A.** 5 h

**Q.** And the AUBC (Staphylococcus aureus [17])?
**A.** 28.6 log10CFU/ml.hr

**Q.** And the log10CFU/ml (Staphylococcus aureus [18])?
**A.** <2

**Q.** What about the Activity (Staphylococcus aureus [19]) of the same compound?
**A.** inactive

**Q.** And the AUBC (Staphylococcus aureus [20])?
**A.** 77.4 log10CFU/ml.hr

**Q.** What about the Activity (Staphylococcus aureus [21]) of the same compound?
**A.** inactive

**Q.** What about the log10CFU/ml (Staphylococcus aureus [22]) of the same compound?
**A.** 5.8

**Q.** What about the AUBC (Staphylococcus aureus [23]) of the same compound?
**A.** 38.1 log10CFU/ml.hr

**Q.** What about the log10CFU/ml (Staphylococcus aureus [24]) of the same compound?
**A.** 3.8

**Q.** And the log10CFU/ml (Staphylococcus aureus [25])?
**A.** 4.2
